ChEMBL document CHEMBL1240420, “Synthesis and biological evaluation of cinnamido linked pyrrolo[2,1-c][1,4]benzodiazepines as antimitotic agents” (Eur J Med Chem, 2010)
pIC50: −log10 of the molar value. Where a name gives a salt, the structure may show the parent alone. The source made the active and inactive calls. The calls are words filed in the database; no cut-off is given here.

How the values were obtained:
A549 = test: Cytotoxicity against human A549 cells after 48 hrs by SRB assay; assay type: functional; conditions: A549, 48 h
Outline: (§1)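 Cells were grown in RPMI 1640 with 10% FBS and 2 mM L-glutamine, plated 24 h before dosing, then given continuous 48 h exposure at 0.1, 1, 10 and 100 µM in triplicate wells. Cells were fixed with cold TCA (10% final, 60 min, 4 °C), stained with 0.4% SRB in 1% acetic acid for 20 min, eluted with 10 mM Tris base, and read at 540/690 nm. GI50 was taken from [(Ti−Tz)/(C−Tz)]×100 = 50; three determinations were averaged.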

HOP-62 = test: Cytotoxicity against human HOP62 cells after 48 hrs by SRB assay; assay type: functional; conditions: HOP-62, 48 h; outline: as §1
A2780 = test: Cytotoxicity against human A2780 cells after 48 hrs by SRB assay; assay type: functional; conditions: A2780, 48 h; outline: as §1
KB = test: Cytotoxicity against human KB cells after 48 hrs by SRB assay; assay type: functional; outline: as §1
SiHa = test: Cytotoxicity against human SiHa cells after 48 hrs by SRB assay; assay type: functional
Outline: (§2)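 Cells grown in RPMI 1640 with 10% FBS and 2 mM L-glutamine, plated and left 24 h at 37 °C/5% CO2, then exposed continuously for 48 h to 0.1, 1, 10 and 100 µM in triplicate wells. Fixed with cold TCA (10% final), stained with 0.4% SRB, eluted with 10 mM Tris base, read at 540 nm (690 nm reference). GI50 from [(Ti−Tz)/(C−Tz)]×100 = 50; mean of three determinations.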

[1] = Cytotoxicity against human GURAV cells after 48 hrs by SRB assay; assay type: functional; outline: as §1
COLO 205 = test: Cytotoxicity against human COLO205 cells after 48 hrs by SRB assay; assay type: functional; conditions: COLO 205, 48 h; outline: as §1
PC-3 = test: Cytotoxicity against human PC3 cells after 48 hrs by SRB assay; assay type: functional; conditions: PC-3, 48 h; outline: as §1
MCF7 [2] = test: Cytotoxicity against human MCF7 cells after 48 hrs by SRB assay; assay type: functional; conditions: MCF7, 48 h; outline: as §1
ZR-75-1 = test: Cytotoxicity against human ZR-75-1 cells after 48 hrs by SRB assay; assay type: functional; conditions: ZR-75-1, 48 h; outline: as §2
[3] = Cytotoxicity against human DWD cells after 48 hrs by SRB assay; assay type: functional; outline: as §1
Bos taurus = species on record: Bos taurus; test: Inhibition of bovine tubulin at 2.5 uM after 3 hrs relative to control
[4] = Inhibition of bovine tubulin after 3 hrs; set-up: species or system Bos taurus
Outline: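 Bovine brain tubulin purified by three polymerization/depolymerization cycles. A340 read every 2 min for 3 h at 37 °C, nocodazole as control. IC50 taken as the concentration halving assembly versus control.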

Tubulin (Homo sapiens) = Tubulin (Homo sapiens) (UniProt P68371+Q9H4B7+P0DPH7+P68366+Q13509+Q71U36+P04350+Q3ZCM7+P07437+P68363+Q9BQE3+Q6PEY2+Q13885+Q9BVA1+Q9BUF5); test: Inhibition of tubulin polymerization in human MCF7 cells at 2.5 uM by immunohistochemistry; assay type: cell-based
Outline: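 MCF7 cells on glass cover slips exposed 48 h to 2.5 µM. Fixed with 3% paraformaldehyde/0.02% glutaraldehyde, permeabilized in −20 °C methanol, blocked with 1% BSA. Stained with mouse monoclonal anti-tubulin plus FITC secondary, then confocal imaging of microtubule network integrity. Nocodazole and taxol (2.5 µM) run as controls; untreated cells as baseline.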

MCF7 [5] = test: Cell cycle arrest in human MCF7 cells assessed as accumulation at G0 phase after 48 hrs using FITC/propidium iodide staining by flow cytometry; assay type: functional, cell-based
Outline: (§3)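 MCF7 cells in 6-well plates were exposed for 48 h, harvested with trypsin–EDTA, and fixed in ice-cold 70% ethanol at 4 °C for 30 min. They were then stained with a propidium iodide solution containing trisodium citrate and Triton X-100 for 30 min in the dark. DNA content was read by flow cytometry on 20,000 events, and cells were scored by cell-cycle phase from histograms.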

MCF7 [6] = test: Cell cycle arrest in human MCF7 cells assessed as accumulation at G2/M phase after 48 hrs using FITC/propidium iodide staining by flow cytometry; assay type: functional, cell-based; outline: as §3
MCF7 [7] = test: Induction of apoptosis in human MCF7 cells assessed as nuclear condensation at 2 uM after 48 hrs by fluorescence microscopy; assay type: functional, cell-based
Outline: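 MCF7 cells on cover slips in 6-well plates treated 48 h at 1–3 µM. Nocodazole and podophyllotoxin (1 µM) served as controls. Fixed in 3% paraformaldehyde/0.02% glutaraldehyde, stained with Hoechst (5 µM, 30 min), washed in PBS and imaged by fluorescence microscopy with DAPI filters. Five fields of view examined.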

Row | Compound | GI50 (A549) [nM] | GI50 (HOP-62) [nM] | GI50 (A2780) [nM] | GI50 (KB) [nM] | GI50 (SiHa) [nM] | GI50 [1] [nM] | GI50 (COLO 205) [nM] | GI50 (PC-3) [nM] | GI50 (MCF7 [2]) [nM] | GI50 (ZR-75-1) [nM] | GI50 [3] [nM] | inhibition (Bos taurus) [%] | pIC50 [4] | inhibition (Tubulin (Homo sapiens)) | Activity (MCF7 [5]) | Activity (MCF7 [6]) | Activity (MCF7 [7])
1 | COc1cc2c(cc1O)N=C[C@@H]1CCCN1C2=O | 160 | 150 | 140 | 170 | 170 | 160 | 110 | 200 | 170 |  |  |  |  |  |  |  | 
2 | COc1cc(/C=C/C(=O)N2CCOCC2)ccc1OCCCCOc1cc2c(cc1OC)C(=O)N1CCC[C@H]1C=N2 | 110 | 160 | 120 | 130 | 140 | 130 | 120 | 140 | 140 | 150 | < 100 | 40 | 4.79 | Active | Active | Active | Active
3 | COc1cc(/C=C/C(=O)N2CCN(C(=O)c3cc(OC)c(OC)c(OC)c3)CC2)ccc1OCCCCOc1cc2c(cc1OC)C(=O)N1CCC[C@H]1C=N2 | 120 | 170 | 150 | 150 | 170 | 110 | < 100 | < 100 | 140 | 150 | 110 |  |  |  |  |  | 
4 | COc1cc(/C=C/C(=O)N2CCOCC2)ccc1OCCCOc1cc2c(cc1OC)C(=O)N1CCC[C@H]1C=N2 | < 100 | 140 | < 100 | < 100 | 120 | 100 | 100 | 130 | < 100 | 120 | < 100 |  |  |  |  |  | 
5 | COc1cc(/C=C/C(=O)N2CCOCC2)ccc1OCCCCCOc1cc2c(cc1OC)C(=O)N1CCC[C@H]1C=N2 | < 100 | 170 | 140 | 150 | 170 | 160 | < 100 | < 100 | < 100 | < 100 | < 100 |  |  |  |  |  | 
6 | COc1cc(/C=C/C(=O)N2CCN(C(=O)/C=C/c3ccc(OCCCOc4cc5c(cc4OC)C(=O)N4CCC[C@H]4C=N5)c(OC)c3)CC2)ccc1OCCCOc1cc2c(cc1OC)C(=O)N1CCC[C@H]1C=N2 | < 100 | 150 | 120 | 140 | 160 | 140 | < 100 | 150 | < 100 | < 100 | < 100 |  |  |  |  |  | 
7 | COc1cc(/C=C/C(=O)N2CCN(C(=O)/C=C/c3ccc(OCCCCCOc4cc5c(cc4OC)C(=O)N4CCC[C@H]4C=N5)c(OC)c3)CC2)ccc1OCCCCCOc1cc2c(cc1OC)C(=O)N1CCC[C@H]1C=N2 | 110 | 180 | 160 | 2000 | 2000 | 2300 | < 100 | < 100 | 1000 | < 100 | < 100 |  |  |  |  |  | 
8 | COc1cc(/C=C/C(=O)N2CCN(C(=O)c3cc(OC)c(OC)c(OC)c3)CC2)ccc1OCCCCCOc1cc2c(cc1OC)C(=O)N1CCC[C@H]1C=N2 | 110 | 150 | 110 | 120 | 140 | 130 | < 100 | 140 | 130 | 140 | < 100 |  |  |  |  |  | 
9 | COc1cc(/C=C/C(=O)N2CCOCC2)ccc1OCCCCCCOc1cc2c(cc1OC)C(=O)N1CCC[C@H]1C=N2 | < 100 | < 100 | < 100 | < 100 | < 100 | < 100 | 150 | 170 | 150 | 140 | 150 |  |  |  |  |  | 
10 | COc1cc(/C=C/C(=O)N2CCN(C(=O)c3cc(OC)c(OC)c(OC)c3)CC2)ccc1OCCCCCCOc1cc2c(cc1OC)C(=O)N1CCC[C@H]1C=N2 | 160 | 2600 | 180 | 1900 | 2500 | 1900 | 2100 | 1900 | 180 | 210 | 170 |  |  |  |  |  | 
11 | COc1cc(/C=C/C(=O)N2CCN(C(=O)/C=C/c3ccc(OCCCCOc4cc5c(cc4OC)C(=O)N4CCC[C@H]4C=N5)c(OC)c3)CC2)ccc1OCCCCOc1cc2c(cc1OC)C(=O)N1CCC[C@H]1C=N2 | < 100 | < 100 | < 100 | < 100 | < 100 | < 100 | 150 | 160 | 150 | 150 | 120 | 40 | 4.55 | Active | Active | Active | Active
12 | COc1cccc2c1C(=O)c1c(O)c3c(c(O)c1C2=O)C[C@@](O)(C(=O)CO)C[C@@H]3O[C@H]1C[C@H](N)[C@H](O)[C@H](C)O1 [DOXORUBICIN HYDROCHLORIDE] | < 100 | 120 | < 100 | 130 | 150 | 140 | 130 | 160 | < 100 | 120 | 120 |  |  |  |  |  | 
13 | COc1cc(/C=C/C(=O)N2CCN(C(=O)/C=C/c3ccc(OCCCCCCOc4cc5c(cc4OC)C(=O)N4CCC[C@H]4C=N5)c(OC)c3)CC2)ccc1OCCCCCCOc1cc2c(cc1OC)C(=O)N1CCC[C@H]1C=N2 | 150 | < 100 | < 100 | < 100 | < 100 | < 100 | < 100 | 150 | 1900 | 210 | < 100 |  |  |  |  |  | 
